Source: ChEMBL document CHEMBL1148362 (J Med Chem, 2004)

Experiments:
CCRF-CEM = assay: Inhibition of cell growth in CEM leukemia T cells was determined; assay type: functional; details: Homo sapiens
THP-1 = assay: Inhibition of TNF-alpha production was determined in THP-1cells after LPS activation by Enzyme immunoassay; assay type: functional, cell-based; details: Homo sapiens
Outline: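 Human monocytic THP-1 cells treated 30 min before LPS activation, then incubated 3 h. TNF-α in the output measured by competitive enzyme immunoassay and IC50 derived. Values are mean of two experiments with standard deviation. PDTC served as control.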

Jurkat = assay: Inhibition of IL-2 production was determined in Jurkat cells after PMA/PHA activation by Enzyme immunoassay; assay type: functional, cell-based; details: Homo sapiens
Outline: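 Human Jurkat leukemia T-cells exposed to test agents 30 min before PMA activation. Cell-free supernatants collected after 24 h and total IL-2 quantified by competitive enzyme immunoassay. Dose–response tested up to 10 μM. IC50 derived. PDTC control included in all experiments.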

[1] = test system: Nuclear factor NF-kappa-B (Homo sapiens); assay: Inhibition of DNA binding of NF-uM) PMA/PHA activated Jurkat cells; No significant inhibition

**Q.** With `NC1=NC(=O)/C(=C2\CCNC(=O)c3[nH]c(Br)cc32)N1` [HYMENIALDISINE] as the molecule, how does the GI50 (CCRF-CEM) read?
**A.** 1.61 µM

**Q.** What about the IC50 (THP-1) of the same molecule?
**A.** 1.36 µM

**Q.** And the IC50 (Jurkat)?
**A.** 2.41 µM

**Q.** `Cn1c2c(c3ccccc31)/C(=C1\N=C(N)NC1=O)CCNC2=O` was tested. Which GI50 (CCRF-CEM) did it give?
**A.** 14.3 µM

**Q.** What about the inhibition [1] of the same molecule?
**A.** No effect

**Q.** And the IC50 (THP-1)?
**A.** > 10 µM

**Q.** What about the IC50 (Jurkat) of the same molecule?
**A.** > 10 µM

**Q.** Which GI50 (CCRF-CEM) does the source give for `Nc1nc(C2=C3C(=Nc4ccccc43)C(=O)NCC2)c(O)[nH]1` here?
**A.** 1.73 µM

**Q.** And the IC50 (THP-1)?
**A.** 8.16 µM

**Q.** What about the IC50 (Jurkat) of the same molecule?
**A.** 3.55 µM
